From ChEMBL document CHEMBL1148506, “Structure-activity relationships of new 1H-imidazo[4,5-c]quinolin-4-amine derivatives as allosteric enhancers of the A3 adenosine receptor” (J Med Chem, 2006) come the findings set out here.

Assay [1] deals with T1, Adenosine receptor A2b (Homo sapiens) (UniProt P29275).
T1 sequence (whole entry): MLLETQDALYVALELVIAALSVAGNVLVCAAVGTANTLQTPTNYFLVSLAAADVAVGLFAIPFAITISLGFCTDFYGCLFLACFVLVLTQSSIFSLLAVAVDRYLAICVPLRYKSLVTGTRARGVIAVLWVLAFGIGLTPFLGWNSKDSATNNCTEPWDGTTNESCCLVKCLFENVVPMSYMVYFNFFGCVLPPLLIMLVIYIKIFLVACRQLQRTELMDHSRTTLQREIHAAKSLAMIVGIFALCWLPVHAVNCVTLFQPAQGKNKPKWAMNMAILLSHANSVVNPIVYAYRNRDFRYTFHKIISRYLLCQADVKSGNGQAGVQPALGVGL
Nature of the assay: Antagonist activity at human adenosine A2B receptor assessed as inhibition of NECA-induced cAMP accumulation in CHO membrane at 10 uM. More on the design: scale not given: the % may be the effect or the level left. A general note: cAMP levels reflect the balance of adenylyl cyclase and phosphodiesterase activity.

The target in assay [2] is T2, Adenosine receptor A2a (Homo sapiens, UniProt P29274). Kind of assay: Displacement of [3H]CGS21680 from human adenosine A2A receptor in HEK293 cells at 10 uM. (In general: Displacement assays read how much labelled ligand stays bound in the presence of the test substance.)
T2 sequence (P29274 whole entry): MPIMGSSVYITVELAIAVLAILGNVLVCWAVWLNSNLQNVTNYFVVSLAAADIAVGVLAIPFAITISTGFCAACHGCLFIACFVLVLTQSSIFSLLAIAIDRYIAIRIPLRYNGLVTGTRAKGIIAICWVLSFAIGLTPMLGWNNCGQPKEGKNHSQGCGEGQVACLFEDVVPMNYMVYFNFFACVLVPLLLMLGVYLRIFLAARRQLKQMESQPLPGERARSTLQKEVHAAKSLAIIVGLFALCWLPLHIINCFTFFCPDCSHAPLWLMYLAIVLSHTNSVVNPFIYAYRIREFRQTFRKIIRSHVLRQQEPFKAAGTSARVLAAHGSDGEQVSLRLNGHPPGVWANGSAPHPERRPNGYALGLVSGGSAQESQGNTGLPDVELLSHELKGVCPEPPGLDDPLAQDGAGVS
The target of assay [3] is T3, Adenosine receptor A3 (Homo sapiens) (UniProt P0DMS8).
T3 sequence (whole entry): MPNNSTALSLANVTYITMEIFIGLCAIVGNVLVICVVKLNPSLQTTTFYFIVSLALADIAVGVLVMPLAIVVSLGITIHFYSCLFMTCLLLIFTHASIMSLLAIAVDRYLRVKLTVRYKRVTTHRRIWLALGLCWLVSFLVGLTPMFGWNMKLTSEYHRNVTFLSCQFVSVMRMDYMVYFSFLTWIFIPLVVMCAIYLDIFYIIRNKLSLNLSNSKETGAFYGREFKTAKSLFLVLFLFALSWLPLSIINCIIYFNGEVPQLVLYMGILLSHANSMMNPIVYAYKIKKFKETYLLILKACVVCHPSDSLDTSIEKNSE
Nature of the assay: Increase of efficacy at human adenosine A3 receptor in CHO cells at 10 uM relative to 2-Cl-IB-MECA.

The target in assay [4] is T4, Adenosine receptor A1 (Homo sapiens) (UniProt P30542).
T4 sequence (whole entry): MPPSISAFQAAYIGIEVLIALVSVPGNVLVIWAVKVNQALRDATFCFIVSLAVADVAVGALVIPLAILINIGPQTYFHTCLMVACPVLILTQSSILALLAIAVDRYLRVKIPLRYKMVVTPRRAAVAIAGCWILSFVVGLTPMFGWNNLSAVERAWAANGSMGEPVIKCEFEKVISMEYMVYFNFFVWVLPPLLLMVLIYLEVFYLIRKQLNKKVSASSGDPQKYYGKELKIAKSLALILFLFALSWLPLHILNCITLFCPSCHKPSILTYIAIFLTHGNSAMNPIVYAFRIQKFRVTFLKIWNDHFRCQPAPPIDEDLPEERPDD
Nature of the assay: Displacement of [3H]R-PIA from human adenosine A1 receptor in CHO membrane at 10 uM. Type of assay: cell membranes.

Assay [5] has as its target T3, Adenosine receptor A3 (Homo sapiens). Nature of the assay: Displacement of [125I]I-AB-MECA from human adenosine A3 receptor in CHO membrane at 10 uM. Type of assay: cell membranes. The method in brief:
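Membranes from CHO cells stably expressing human A3AR (20 μg protein) incubated with 0.5 nM [125I]I-AB-MECA and 10 μM test ligand, 60 min at 25°C, in 50 mM Tris·HCl pH 8.0, 10 mM MgCl2, 1 mM EDTA. Nonspecific binding defined with 10 μM NECA; filtration, gamma counting. Mean of 2-4 experiments in duplicate.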

Assay [6] has the same target. Nature of the assay: Decrease in dissociation of [125I]I-AB-MECA from human adenosine A3 receptor in CHO membrane at 10 uM relative to control after 30 min. Type of assay: cell membranes. More on the design: scale not given: the % may be the effect or the level left. In outline:
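Membranes (20 μg) preloaded with 0.5 nM [125I]I-AB-MECA, 60 min at 25°C, in 50 mM Tris-HCl pH 8.0 with 10 mM MgCl2 and 1 mM EDTA. Dissociation started with 3 μM Cl-IB-MECA, with or without 10 μM modulator. Binding read by rapid filtration at 30 min; reported as % decrease in dissociation versus control (100%).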

For assay [7], the target named is T2, Adenosine receptor A2a. Kind of assay: Displacement of [3H]CGS21680 from human adenosine A2A receptor in HEK293 cells.
Another assay has as its target T5, Adenosine receptor A1 (Homo sapiens, UniProt P30542).
T5 sequence (P30542 whole entry): T4 sequence (whole entry)
Kind of assay: Displacement of [3H]R-PIA from human adenosine A1 receptor in CHO membrane. The class given is cell membranes. In outline:
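Membranes (40 μg/tube) from CHO cells stably expressing human A1AR, incubated with 2 nM [3H]R-PIA at 25 °C for 60 min in 50 mM Tris·HCl pH 7.4, 10 mM MgCl2. Membranes stored with 3 U/mL adenosine deaminase. Nonspecific binding defined with 10 μM N6-cyclopentyladenosine. Reaction ended by GF/B filtration.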

pKi: −log10 of the molar value.

On to `c1ccc(CNc2[nH]c3ccccc3c3nc(C4CCCC4)nc2-3)cc1`, for which the Activity in assay [1] was -3.4%; on Adenosine receptor A2a [2] it was 77%; in assay [3], 147%; in assay [4], 28%; in assay [5], 86%; in assay [6], 145%.
As for `COc1ccc(Nc2nc3ccccc3c3nc(C4CCCC4)[nH]c23)cc1`, the Activity came out at 7.3% in assay [1]; 16% on Adenosine receptor A2a [2]; 132% in assay [3]; 92% in assay [5]; 166% in assay [6]. In addition, the pKi (as a rule, the negative decadic logarithm of the Ki, by convention in mol/L) on Adenosine receptor A2a [7] is less than 5.00.
For `c1ccc2c3nc(C4CCCC4)nc-3c(Nc3ccc4c[nH]nc4c3)[nH]c2c1`, the Activity in assay [1] was determined as 5%; at Adenosine receptor A2a [2], 68%; in assay [3] it was 96%; in assay [4] it was 56%; in assay [5], 67%; in assay [6], 109%.
Consider `CCCCCc1nc2c(Nc3ccc(Cl)c(Cl)c3)[nH]c3ccccc3c-2n1`, for which the Activity in assay [1] was -9.3%; on Adenosine receptor A2a [2], -1%; in assay [3], 102%; in assay [4], 43.9%; in assay [5], 84%; in assay [6] it was 116%.
In the case of `Clc1ccc(Nc2nc3ccccc3c3[nH]c(C4CCC4)nc23)cc1Cl`, the Activity in assay [1] was -5.5%; at Adenosine receptor A2a [2], 0.4%; in assay [3], 126%; in assay [4], -5%; in assay [5], 52%.
On to `Clc1ccc(Nc2nc3ccccc3c3[nH]c(C4CCCCCC4)nc23)cc1Cl`, for which the Activity in assay [1] was -7.3%; on Adenosine receptor A2a [2] it was -2%; in assay [3], 115%; in assay [4], -4%; in assay [5], 68%; in assay [6], 130%.
As to `Clc1ccc(Nc2[nH]c3ccccc3c3nc(-c4ccco4)nc2-3)cc1Cl`, the Activity in assay [1] is 9%; on Adenosine receptor A2a [2] it was 70%; in assay [3] it was 95%; in assay [4], -4%; in assay [5], 78%; in assay [6], 98%.
Turning to `OCc1cccc(Nc2[nH]c3ccccc3c3nc(C4CCCC4)nc2-3)c1`, the Activity is -4.1% in assay [1]; 49% at Adenosine receptor A2a [2]; 118% in assay [3]; 51% in assay [4]; 56% in assay [5]; 129% in assay [6].
Take `c1ccc2c3nc(C4CCCC4)nc-3c(Nc3ccc4c(c3)CCC4)[nH]c2c1`: the Activity is -10.7% in assay [1]; 8% on Adenosine receptor A2a [2]; 111% in assay [3]; 21% in assay [4]; 69% in assay [5]; 108% in assay [6].
`Clc1ccc(Nc2[nH]c3ccccc3c3ncnc2-3)cc1Cl`: the Activity in assay [1] is 10.2%; on Adenosine receptor A2a [2], -0.8%; in assay [3], 92%; in assay [4] it was 1.8%; in assay [5], 39%; in assay [6] it was 91%.
`Clc1ccc(Nc2nc3ccccc3c3[nH]c(C4CCCC4)nc23)cc1`: the Activity in assay [1] was -10.2%; at Adenosine receptor A2a [2], 17%; in assay [3], 136%; in assay [4], 22%; in assay [5], 82%; in assay [6] it was 159%. The pKi at Adenosine receptor A2a [7] and at Adenosine receptor A1 was less than 5.00 each time.
With `c1ccc(Nc2nc3ccccc3c3[nH]c(C4CCCC4)nc23)cc1`, the Activity was -6.8% in assay [1], 138% in assay [3], 90% in assay [5] and 174% in assay [6].
`Clc1ccc(Nc2nc3ccccc3c3[nH]c(C4CCCC4)nc23)cc1Cl`: the Activity in assay [1] was -6.7%; at Adenosine receptor A2a [2], 0%; in assay [3] it was 141%; in assay [4] it was 15%; in assay [5] it was 67%; in assay [6] it was 144%. The pKi on Adenosine receptor A2a [7] and at Adenosine receptor A1 was less than 5.00 each time.
`COc1ccc(CNc2[nH]c3ccccc3c3nc(C4CCCC4)nc2-3)cc1`: the Activity stood at 0.3% in assay [1]; 60% at Adenosine receptor A2a [2]; 109% in assay [3]; 59% in assay [4]; 80% in assay [5]; 101% in assay [6].
With `c1ccc2c3nc(C4CCCC4)nc-3c(Nc3ccc4cc[nH]c4c3)[nH]c2c1`, the Activity was found to be 10.1% in assay [1]; 74% on Adenosine receptor A2a [2]; 125% in assay [3]; 70% in assay [4]; 89% in assay [5]; 126% in assay [6].
Regarding `c1ccc(CCNc2[nH]c3ccccc3c3nc(C4CCCC4)nc2-3)cc1`, the Activity in assay [1] was -11.6%; at Adenosine receptor A2a [2], 91%; in assay [3] it was 137%; in assay [4] it was 52%; in assay [5], 84%; in assay [6], 154%.
Regarding `Clc1ccc(Nc2nc3ccccc3c3nc(C4CCCCC4)[nH]c23)cc1Cl`, the Activity in assay [1] is -5.6%; at Adenosine receptor A2a [2], -1%; in assay [3], 145%; in assay [4], -2%; in assay [5], 45%; in assay [6], 173%.
Regarding `Cc1ccc(Nc2nc3ccccc3c3[nH]c(C4CCCC4)nc23)cc1`, the Activity was -4.1% in assay [1], 128% in assay [3], 87% in assay [5] and 153% in assay [6].
